Data: ChEMBL document CHEMBL1154229 (Bioorg Med Chem Lett, 2009)
Activity calls are given as the source filed them. No cut-off for these calls is given here.

Experiments:
[1] = biological target: Sodium channel protein type 5 subunit alpha (Homo sapiens, UniProt Q14524); experiment: Inhibition of Nav1.5 channel
Cytochrome P450 3A4 = Cytochrome P450 3A4 (Homo sapiens, UniProt P08684); experiment: Inhibition of CYP3A4; type: ADME
[2] = Bioavailability in rat at 1 mg/kg, iv and 2 mg/kg, po; type: ADME, organism-based; settings: in vivo
Outline: (§1)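 Rats dosed IV at 1 mg/kg (n = 2) and PO at 2 mg/kg (n = 3). Blood drug levels measured by LC/MS/MS after protein precipitation with acetonitrile.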

Cytochrome P450 2C9 = Cytochrome P450 2C9 (Homo sapiens, UniProt P11712); experiment: Inhibition of CYP2C9; type: ADME
Chain of Cytochrome P450 2C9 (P11712 whole entry): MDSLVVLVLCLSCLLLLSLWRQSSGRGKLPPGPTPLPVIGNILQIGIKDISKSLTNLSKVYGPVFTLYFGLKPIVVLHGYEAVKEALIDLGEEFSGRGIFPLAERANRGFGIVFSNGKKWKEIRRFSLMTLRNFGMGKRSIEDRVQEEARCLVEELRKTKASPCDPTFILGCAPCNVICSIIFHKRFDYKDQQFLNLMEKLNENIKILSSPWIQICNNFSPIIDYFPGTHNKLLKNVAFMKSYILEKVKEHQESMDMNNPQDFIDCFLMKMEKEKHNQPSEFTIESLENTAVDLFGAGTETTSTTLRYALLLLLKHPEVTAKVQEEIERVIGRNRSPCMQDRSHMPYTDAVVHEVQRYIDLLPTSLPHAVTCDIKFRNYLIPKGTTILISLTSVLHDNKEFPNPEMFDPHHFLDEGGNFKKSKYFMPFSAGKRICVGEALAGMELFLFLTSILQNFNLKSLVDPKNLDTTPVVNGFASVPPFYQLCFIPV

Cytochrome P450 2D6 = Cytochrome P450 2D6 (Homo sapiens, UniProt P10635); experiment: (§2) Inhibition of CYP2D6; type: ADME
Chain of Cytochrome P450 2D6 (P10635 whole entry): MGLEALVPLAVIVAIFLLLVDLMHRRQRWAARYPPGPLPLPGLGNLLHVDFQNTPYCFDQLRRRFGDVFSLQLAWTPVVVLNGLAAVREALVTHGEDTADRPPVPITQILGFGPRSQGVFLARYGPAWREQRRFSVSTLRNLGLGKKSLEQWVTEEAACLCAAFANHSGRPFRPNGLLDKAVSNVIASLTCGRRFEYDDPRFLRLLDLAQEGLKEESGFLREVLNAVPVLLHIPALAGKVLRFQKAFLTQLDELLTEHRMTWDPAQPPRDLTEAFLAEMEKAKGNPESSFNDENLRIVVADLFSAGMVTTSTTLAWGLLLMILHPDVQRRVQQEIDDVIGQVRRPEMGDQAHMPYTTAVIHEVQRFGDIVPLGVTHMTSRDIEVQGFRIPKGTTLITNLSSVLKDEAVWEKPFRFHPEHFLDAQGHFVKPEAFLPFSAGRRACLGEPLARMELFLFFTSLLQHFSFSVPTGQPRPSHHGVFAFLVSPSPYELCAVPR

[3] = Volume of distribution at steady state in rat at 1 mg/kg, iv and 2 mg/kg, po; type: ADME, organism-based; settings: in vivo, read-out: Vdss; outline: as §1
[4] = biological target: T1, Bifunctional epoxide hydrolase 2 (Homo sapiens, UniProt P34913); experiment: Inhibition of human soluble epoxide hydrolase in HEK293 cells assessed as DHET production; type: cell-based
T1 sequence (P34913 whole entry): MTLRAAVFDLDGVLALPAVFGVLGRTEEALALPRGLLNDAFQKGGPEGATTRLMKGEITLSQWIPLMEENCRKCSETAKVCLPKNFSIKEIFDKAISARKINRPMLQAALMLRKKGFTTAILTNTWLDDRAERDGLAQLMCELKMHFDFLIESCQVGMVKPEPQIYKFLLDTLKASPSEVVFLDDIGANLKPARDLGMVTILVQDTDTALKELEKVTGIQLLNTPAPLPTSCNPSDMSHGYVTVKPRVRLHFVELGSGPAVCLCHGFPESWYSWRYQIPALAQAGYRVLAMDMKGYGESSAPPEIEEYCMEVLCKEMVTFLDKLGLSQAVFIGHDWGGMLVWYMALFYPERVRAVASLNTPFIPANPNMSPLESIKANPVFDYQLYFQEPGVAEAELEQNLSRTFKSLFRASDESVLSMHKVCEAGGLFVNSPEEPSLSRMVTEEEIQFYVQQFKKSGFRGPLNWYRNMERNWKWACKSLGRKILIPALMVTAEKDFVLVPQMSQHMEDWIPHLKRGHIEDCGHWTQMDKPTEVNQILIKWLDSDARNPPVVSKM
Outline: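 Whole-cell 14,15-DHET production assay in HEK293 cells, run with or without 10% human serum. Values come from one or two experiments, each in triplicate, with repeats within 20%.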

L-type calcium channel = experiment: Inhibition of calcium channel diltiazem binding site
Epoxide hydrolase 1 = biological target: T2, Epoxide hydrolase 1 (Homo sapiens, UniProt P07099); experiment: Inhibition of human microsomal epoxide hydrolase
T2 sequence (P07099 whole entry): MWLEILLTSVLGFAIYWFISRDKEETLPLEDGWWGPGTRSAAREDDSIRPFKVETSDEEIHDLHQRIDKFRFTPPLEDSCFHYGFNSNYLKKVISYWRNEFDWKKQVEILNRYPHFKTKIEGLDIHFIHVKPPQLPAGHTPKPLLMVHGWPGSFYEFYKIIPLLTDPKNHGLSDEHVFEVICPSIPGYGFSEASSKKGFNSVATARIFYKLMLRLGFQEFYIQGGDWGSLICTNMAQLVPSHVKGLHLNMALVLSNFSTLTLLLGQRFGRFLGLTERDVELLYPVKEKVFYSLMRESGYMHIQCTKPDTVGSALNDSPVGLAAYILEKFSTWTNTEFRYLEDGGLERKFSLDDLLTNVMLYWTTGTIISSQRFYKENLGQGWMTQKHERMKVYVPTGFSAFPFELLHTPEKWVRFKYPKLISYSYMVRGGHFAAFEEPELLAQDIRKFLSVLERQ
Outline: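 Human mEH used as the counterscreen enzyme. Values come from one or two experiments, each in triplicate, with repeats within 20%.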

[5] = biological target: T3, Bifunctional epoxide hydrolase 2 (Rattus norvegicus, UniProt P80299); experiment: Inhibition of rat soluble epoxide hydrolase
T3 sequence (P80299 whole entry): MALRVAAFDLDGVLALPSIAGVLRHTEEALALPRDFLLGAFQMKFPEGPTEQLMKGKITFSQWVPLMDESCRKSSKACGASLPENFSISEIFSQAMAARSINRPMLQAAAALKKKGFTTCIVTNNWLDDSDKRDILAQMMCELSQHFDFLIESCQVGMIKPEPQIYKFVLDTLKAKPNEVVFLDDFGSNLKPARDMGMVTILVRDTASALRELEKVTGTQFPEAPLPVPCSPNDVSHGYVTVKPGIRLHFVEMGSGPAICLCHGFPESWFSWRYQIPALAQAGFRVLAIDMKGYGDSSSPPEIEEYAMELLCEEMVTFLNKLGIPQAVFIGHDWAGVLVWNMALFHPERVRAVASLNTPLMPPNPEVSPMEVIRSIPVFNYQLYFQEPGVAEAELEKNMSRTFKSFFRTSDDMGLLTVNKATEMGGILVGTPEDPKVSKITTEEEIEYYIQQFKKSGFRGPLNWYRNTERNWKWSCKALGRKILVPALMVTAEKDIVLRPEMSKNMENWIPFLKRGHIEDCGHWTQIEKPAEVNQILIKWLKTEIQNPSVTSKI

[6] = Half life in rat at 1 mg/kg, iv and 2 mg/kg, po; type: ADME, organism-based; settings: in vivo; outline: as §1
[7] = Clearance in rat at 1 mg/kg, iv and 2 mg/kg, po; type: ADME, organism-based; settings: in vivo; outline: as §1
[8] = Inhibition of potassium channel IKr
[9] = biological target: T1, Bifunctional epoxide hydrolase 2; experiment: Inhibition of human soluble epoxide hydrolase
CYP2D6 = CYP2D6 (Homo sapiens, UniProt P10635); experiment: as §2; type: ADME
Chain of CYP2D6 (P10635 whole entry): as the sequence (P10635 whole entry) above

Cytochrome P450 2C8 = biological target: T4, Cytochrome P450 2C8 (Homo sapiens, UniProt P10632); experiment: Inhibition of CYP2C8; type: ADME
T4 sequence (P10632 whole entry): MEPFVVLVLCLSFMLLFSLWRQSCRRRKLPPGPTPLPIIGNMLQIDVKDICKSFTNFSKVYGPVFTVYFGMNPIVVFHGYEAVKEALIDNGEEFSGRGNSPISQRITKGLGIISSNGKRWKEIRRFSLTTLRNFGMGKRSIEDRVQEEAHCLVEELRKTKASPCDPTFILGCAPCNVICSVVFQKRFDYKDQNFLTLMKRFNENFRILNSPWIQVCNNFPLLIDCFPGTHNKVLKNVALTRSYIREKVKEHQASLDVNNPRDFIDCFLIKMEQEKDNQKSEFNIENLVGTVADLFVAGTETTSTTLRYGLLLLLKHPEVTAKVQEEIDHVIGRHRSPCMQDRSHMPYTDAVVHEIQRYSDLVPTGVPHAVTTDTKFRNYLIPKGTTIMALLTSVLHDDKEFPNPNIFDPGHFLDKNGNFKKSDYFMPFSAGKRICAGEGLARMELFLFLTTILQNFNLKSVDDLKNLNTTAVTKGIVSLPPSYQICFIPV

Rattus norvegicus [10] = experiment: Antihypertensive activity in spontaneously hypertensive rat assessed as change in systolic blood pressure at 50 mg/kg, po up to 8 hrs by telemetry method; type: functional, organism-based; parameters: dose 50 mg/kg; settings: Artery
Outline: (§3)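 Spontaneously hypertensive rats dosed orally at 50 mpk. Systolic and diastolic blood pressure, heart rate and pulse pressure recorded by telemetry over 8 h post dose.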

Rattus norvegicus [11] = experiment: Antihypertensive activity in spontaneously hypertensive rat assessed as change in diastolic blood pressure at 50 mg/kg, po up to 8 hrs by telemetry method; type: functional, organism-based; parameters: dose 50 mg/kg; settings: Artery; outline: as §3

Chain of Cytochrome P450 3A4 (P08684 whole entry): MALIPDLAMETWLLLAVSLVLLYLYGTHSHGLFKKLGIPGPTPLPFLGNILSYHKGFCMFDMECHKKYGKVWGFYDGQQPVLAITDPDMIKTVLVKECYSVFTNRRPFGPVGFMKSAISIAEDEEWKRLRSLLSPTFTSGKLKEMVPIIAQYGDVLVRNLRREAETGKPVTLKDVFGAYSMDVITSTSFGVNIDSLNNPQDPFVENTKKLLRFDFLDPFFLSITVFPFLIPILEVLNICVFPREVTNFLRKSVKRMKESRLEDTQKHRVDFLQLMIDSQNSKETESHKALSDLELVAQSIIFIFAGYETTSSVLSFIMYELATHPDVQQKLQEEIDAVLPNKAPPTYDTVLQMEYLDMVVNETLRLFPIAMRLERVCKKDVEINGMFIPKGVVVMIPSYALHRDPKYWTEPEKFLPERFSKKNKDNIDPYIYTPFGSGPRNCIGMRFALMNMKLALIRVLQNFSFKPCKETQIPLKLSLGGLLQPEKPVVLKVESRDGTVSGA
Chain of Sodium channel protein type 5 subunit alpha (Q14524 whole entry): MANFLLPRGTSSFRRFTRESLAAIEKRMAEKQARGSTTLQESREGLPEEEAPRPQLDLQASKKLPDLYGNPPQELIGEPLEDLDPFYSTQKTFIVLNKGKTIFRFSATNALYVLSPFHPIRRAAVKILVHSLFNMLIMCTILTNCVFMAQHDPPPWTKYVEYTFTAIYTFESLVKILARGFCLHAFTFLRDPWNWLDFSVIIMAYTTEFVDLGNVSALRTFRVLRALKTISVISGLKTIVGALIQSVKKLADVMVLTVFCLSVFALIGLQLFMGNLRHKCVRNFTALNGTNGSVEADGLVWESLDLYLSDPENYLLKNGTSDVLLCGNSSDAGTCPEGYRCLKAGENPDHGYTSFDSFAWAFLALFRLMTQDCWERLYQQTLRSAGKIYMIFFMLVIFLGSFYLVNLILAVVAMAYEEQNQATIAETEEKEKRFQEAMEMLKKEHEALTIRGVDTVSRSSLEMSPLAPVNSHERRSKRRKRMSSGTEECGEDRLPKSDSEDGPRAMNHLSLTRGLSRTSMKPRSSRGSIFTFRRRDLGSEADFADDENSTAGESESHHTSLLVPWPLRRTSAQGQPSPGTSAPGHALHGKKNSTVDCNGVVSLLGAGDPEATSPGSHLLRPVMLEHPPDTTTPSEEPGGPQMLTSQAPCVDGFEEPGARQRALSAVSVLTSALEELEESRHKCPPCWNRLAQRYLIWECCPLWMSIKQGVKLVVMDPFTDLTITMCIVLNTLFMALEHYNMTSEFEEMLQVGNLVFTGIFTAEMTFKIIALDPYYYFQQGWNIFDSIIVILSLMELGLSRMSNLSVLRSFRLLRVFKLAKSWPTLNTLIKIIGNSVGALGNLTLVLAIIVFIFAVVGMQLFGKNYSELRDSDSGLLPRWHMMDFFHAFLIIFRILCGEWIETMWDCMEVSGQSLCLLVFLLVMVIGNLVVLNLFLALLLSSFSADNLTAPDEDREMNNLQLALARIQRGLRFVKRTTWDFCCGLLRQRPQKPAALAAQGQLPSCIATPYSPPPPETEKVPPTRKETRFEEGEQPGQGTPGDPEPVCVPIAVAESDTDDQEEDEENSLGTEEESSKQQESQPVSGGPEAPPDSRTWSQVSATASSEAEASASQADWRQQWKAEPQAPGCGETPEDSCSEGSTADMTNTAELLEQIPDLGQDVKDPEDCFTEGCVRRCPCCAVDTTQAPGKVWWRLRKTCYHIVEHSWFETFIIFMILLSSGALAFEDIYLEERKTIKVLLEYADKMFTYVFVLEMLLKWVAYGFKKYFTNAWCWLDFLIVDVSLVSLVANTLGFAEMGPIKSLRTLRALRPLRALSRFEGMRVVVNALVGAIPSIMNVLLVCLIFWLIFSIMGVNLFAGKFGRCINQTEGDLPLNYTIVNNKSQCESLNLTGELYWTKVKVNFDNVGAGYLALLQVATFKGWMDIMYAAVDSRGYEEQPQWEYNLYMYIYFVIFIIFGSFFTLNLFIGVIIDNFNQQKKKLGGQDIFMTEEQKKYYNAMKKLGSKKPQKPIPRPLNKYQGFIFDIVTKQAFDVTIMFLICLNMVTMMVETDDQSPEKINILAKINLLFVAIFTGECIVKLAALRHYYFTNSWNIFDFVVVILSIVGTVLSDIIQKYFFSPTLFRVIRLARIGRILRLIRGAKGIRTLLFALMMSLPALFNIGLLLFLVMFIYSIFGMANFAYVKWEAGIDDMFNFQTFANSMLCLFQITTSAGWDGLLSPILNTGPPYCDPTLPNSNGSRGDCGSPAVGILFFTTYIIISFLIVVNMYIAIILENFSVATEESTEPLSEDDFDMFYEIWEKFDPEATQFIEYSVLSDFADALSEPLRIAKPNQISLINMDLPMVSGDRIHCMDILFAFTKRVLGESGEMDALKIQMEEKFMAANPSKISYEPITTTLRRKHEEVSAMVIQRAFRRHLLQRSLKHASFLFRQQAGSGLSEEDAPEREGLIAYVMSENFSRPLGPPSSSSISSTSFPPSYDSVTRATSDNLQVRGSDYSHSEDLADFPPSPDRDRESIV

Row | SMILES | IC50 (Cytochrome P450 3A4) [µM] | bioavailability [2] [%] | IC50 (Cytochrome P450 2C9) [µM] | IC50 (Cytochrome P450 2D6) [µM] | Vd [3] [L/kg] | IC50 [4] [µM] | IC50 (L-type calcium channel) [µM] | IC50 (Epoxide hydrolase 1) [µM] | IC50 [5] [µM] | half-life [6] [h] | clearance [7] [mL/min/kg] | IC50 [9] [µM] | IC50 (CYP2D6) [µM] | IC50 (Cytochrome P450 2C8) [µM] | IC50 [1] [µM] | IC50 [8] [µM] | Activity (Rattus norvegicus [10]) | Activity (Rattus norvegicus [11])
1 | CC1(c2ccccc2)CCCN(C(=O)NCCc2ccc(Cl)cc2)C1 (stereo not given) | < 10 | – | > 10 | – | – | – | 2 | 54 | 0.005 | – | – | 0.001 | < 10 | – | – | 9 | – | –
2 | O=C(O)CCC1(c2ccccc2)CCCN(C(=O)Nc2ccc(Cl)cc2)C1 (stereo in doubt) [listing 1 of 2 here] | > 100 | – | > 100 | > 100 | – | 0.002 | – | > 100 | 0.069 | – | – | 0.005 | – | 65 | > 10 | – | – | –
3 | CC1(c2ccccc2)CCCN(C(=O)NCCc2ccc3nc[nH]c3c2)C1 (stereo not given) | > 10 | – | < 10 | – | – | 0.013 | – | > 100 | 0.026 | – | – | 0.029 | < 10 | – | – | 13 | – | –
4 | CC1(c2ccccc2)CCCN(C(=O)NCc2ccc(Cl)cc2Cl)C1 (stereo not given) | < 10 | – | > 10 | – | – | – | 2 | – | 0.003 | – | – | < 0.001 | < 10 | – | < 10 | 20 | – | –
5 | O=C(O)CCCCC1(c2ccccc2)CCCN(C(=O)Nc2ccc(Cl)cc2)C1 (stereo not given) | > 10 | – | > 10 | > 10 | – | < 0.001 | > 30 | > 100 | 0.12 | – | – | 0.005 | – | – | > 10 | > 30 | – | –
6 | CN(C)CCC1(c2ccccc2)CCCN(C(=O)Nc2ccc(Cl)cc2)C1 (stereo not given) | < 10 | 52 | > 10 | – | 1.4 | 0.0013 | 0.1 | > 100 | 0.119 | 0.66 | 59 | 0.012 | < 10 | – | > 10 | 0.3 | – | –
7 | O=C(O)CCC1(c2ccccc2)CCCN(C(=O)Nc2ccc(Cl)cc2)C1 (stereo in doubt) [listing 2 of 2 here] | – | – | – | – | – | – | – | – | – | – | – | – | – | – | – | – | inactive | inactive

Continued, in another order:

Row | IC50 (Cytochrome P450 3A4) [µM] | bioavailability [2] [%] | IC50 (Cytochrome P450 2C9) [µM] | IC50 (Cytochrome P450 2D6) [µM] | Vd [3] [L/kg] | IC50 [4] [µM] | IC50 (L-type calcium channel) [µM] | IC50 (Epoxide hydrolase 1) [µM] | IC50 [5] [µM] | half-life [6] [h] | clearance [7] [mL/min/kg] | IC50 [9] [µM] | IC50 (CYP2D6) [µM] | IC50 (Cytochrome P450 2C8) [µM] | SMILES | IC50 [1] [µM] | IC50 [8] [µM] | Activity (Rattus norvegicus [10]) | Activity (Rattus norvegicus [11])
8 | > 10 | 84 | > 10 | > 10 | 0.8 | 0.004 | > 30 | > 100 | 0.076 | 3.2 | 4 | – | – | – | O=C(O)CCC1(c2ccccc2)CCCN(C(=O)Nc2ccc(Cl)cc2)C1 (stereo in doubt; 2b) | > 10 | > 30 | – | –
9 | > 10 | 13 | > 10 | > 10 | 0.88 | < 0.001 | – | > 100 | 0.026 | 4.4 | 116 | – | – | – | NC(=O)CCC1(c2ccccc2)CCCN(C(=O)Nc2ccc(Cl)cc2)C1 (stereo not given) | – | 7 | – | –
10 | < 10 | 0.17 | > 10 | 10 | 1.4 | < 0.001 | – | > 100 | 0.059 | 0.39 | 124 | 0.005 | – | – | O=C(Nc1ccc(Cl)cc1)N1CCCC(CCc2nn[nH]n2)(c2ccccc2)C1 (stereo not given) | > 10 | 3 | – | –
11 | < 10 | 13 | > 10 | > 10 | 12 | < 0.001 | 1.7 | > 100 | 0.005 | 3.9 | 43 | 0.001 | – | – | CC1(c2ccccc2)CCCN(C(=O)Nc2ccc(Cl)cc2)C1 (stereo not given) | > 10 | 12 | – | –
12 | > 10 | – | < 10 | 10 | – | < 0.001 | 0.9 | > 100 | 0.015 | – | – | 0.001 | – | – | O=C(Nc1ccc(Cl)cc1)N1CCCC(CCO)(c2ccccc2)C1 (stereo not given) | > 10 | 0.07 | – | –
